NPY-Y2 PAM-ag: human NPY-Y2 potentiation or agonism, primary screen; P49146; cells expressing NPY-Y2, potentiator/agonist read-out; activation, % at 3.6 µM; 0.45% of 220,000 active; in the data active = activation above about 27%;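 also: cells stimulated with NPY near EC25 plus isoproterenol at EC100; 0% = vehicle plus submaximal agonist and 100% = vehicle plus saturating agonist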
EP2 antag: EP2 receptor (human) inhibition; P43116; C6 glioma cells expressing human EP2, cAMP TR-FRET; cells stimulated with saturating PGE2; inhibition, % at 25 µM; 0.52% of 260,000 active; AID 1422;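 active = percent inhibition above 40 after rounding to a whole number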;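 also: rat C6 glioma host cells with rolipram phosphodiesterase inhibitor present; the protocol text gives 20 µM as final concentration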
Target sequence (P43116 whole entry, looked up): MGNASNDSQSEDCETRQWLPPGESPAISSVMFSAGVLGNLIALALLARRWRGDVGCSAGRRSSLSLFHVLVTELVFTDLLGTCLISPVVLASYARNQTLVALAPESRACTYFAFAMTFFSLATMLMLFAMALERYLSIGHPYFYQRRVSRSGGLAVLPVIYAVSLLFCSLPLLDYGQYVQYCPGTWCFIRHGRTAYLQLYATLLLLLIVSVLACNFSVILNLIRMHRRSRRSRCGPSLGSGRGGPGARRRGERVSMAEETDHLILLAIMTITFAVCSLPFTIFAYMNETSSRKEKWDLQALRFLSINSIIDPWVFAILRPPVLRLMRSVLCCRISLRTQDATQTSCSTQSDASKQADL
EP2 mod: EP2 receptor (human) modulation; P43116; AID 940; induction, % at 25 µM; 0.83% of 260,000 active; EP2-expressing cells, cAMP HTRF FRET, PGE2 co-stimulation;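 active = compounds whose cAMP rise, as percent of the full-agonist control response, exceeds 60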;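 also: rat C6 glioma line stably carrying human EP2 under a CMV promoter; the protocol text gives 20 µM as final concentration; 100% = response of wells given 1 µM PGE2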
NPY-Y2 antag: blocks the human neuropeptide Y Y2 receptor; P49146; inhibition, % at 2.7 µM; 0.99% of 140,000 active; NPY-Y2 expressing cells, antagonist mode;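 also: 0% = vehicle with agonist challenge and 100% = reference antagonist with challenge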
NPY-Y1 PAM-ag: potentiators or agonists of human neuropeptide Y receptor Y1; activation, % at 3.6 µM; P25929; AID 1304; NPY-Y1 expressing cells, potentiator/agonist activation; 0.37% of 220,000 active; in the data active = activation above about 33%, passing the limit was not always enough;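 also: cells stimulated with NPY at EC10 then isoproterenol at EC100; 0% = low agonist plus stimulus and 100% = saturating agonist plus stimulus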
NPY Y1 blocker: antagonists of human neuropeptide Y receptor Y1. P25929. HEK293-CNG Y1 cells, membrane potential fluorescence; NPY at EC95, then isoproterenol. inhibition, % at 3.6 µM. 1% of 200,000 active. AID 1040;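 active = inhibition above the campaign mean inhibition of all tested compounds plus 3 SD, cut at about 20% in these data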;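 also: 0% = DMSO wells given NPY plus isoproterenol and 100% = isoproterenol alone without NPY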
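Material: HEK293 cells co-expressing NPY Y1 receptor and cyclic-nucleotide gated channel. Timing: compound incubation 1 h at room temperature, readout 45 min post-stimulation. Signal: fluorescence, membrane potential probe.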
NPY-Y1 ant conf: confirmation of human neuropeptide Y receptor Y1 antagonists. shares compounds with NPY Y1 blocker. HEK293-CNG NPY-Y1, membrane potential fluorescence, cAMP; NPY challenge against isoproterenol-raised cAMP. inhibition, % at 3.6 µM. 21% of 1,200 active. AID 1254; in the data active = inhibition above about 20%;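 also: 0% = vehicle with agonist plus stimulus and 100% = stimulus alone without agonist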
NPY-Y2 antag ct: antagonizes human NPY-Y2, counter-screen to NPY-Y1 antagonists | shares compounds with NPY Y1 blocker | HEK293 NPY-Y2 CNG membrane potential fluorescence, antagonism; cells given NPY, then isoproterenol | inhibition, % at 3.6 µM | 28% of 1,200 active;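 also: 0% = DMSO with agonist challenge and 100% = reference antagonist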
Numbers without * were called inactive; · = no result shown. Only some compounds are listed: those with a hit (about 2.8% of all), similar ones and a draw of the others. Rule as the data show it, unless noted: active = inhibition above about 17%; inactive = the rest.

SMILES	NPY-Y2 PAM-ag	EP2 antag	EP2 mod	NPY-Y2 antag	NPY-Y1 PAM-ag	NPY Y1 blocker	NPY-Y1 ant conf	NPY-Y2 antag ct
Cc1ccc(C(c2nnnn2CCc2ccccc2)N2CCSCC2)cc1 (stereo not drawn)	2	·	41	10	3	21*	10	4
O=[N+]([O-])c1ccc2c(c1Nc1ccccc1)=NC1(CCCCC1)N=2	10	26	10	-4	16	1	·	·
N#CC1=C(Nc2ccccc2)SC=C(c2ccccc2)N=C1N1CCOCC1	-1	·	11	1	-3	1	·	·
COc1cccc2c3c(c(C)nc12)CCN3c1ccccc1	-21	6	-44	·	-46	23*	19	21*
COc1ccccc1NC(=O)c1ccccc1NS(=O)(=O)c1cccs1	5	3	-5	·	-7	1	·	·
CC(=O)NC1(c2ccccc2)CCN(c2cc(C)nc(-c3ccccc3)n2)CC1	-23	20	-80	·	-11	46*	34*	46*
CCc1cc2ccc(C)cc2nc1SCC(=O)NNC(=O)c1ccccc1	·	6	40	·	·	·	·	·
CC(C)(C)n1nnnc1C(c1cccs1)N(Cc1ccccc1)Cc1cccnc1 (stereo not drawn)	-22	12	6	3	-11	26*	9	3
COc1ccc(-c2onc(C)c2-c2cnn(-c3ccccc3)c2)c(O)c1C	-44	3	-35	·	-34	31*	6	13
CN1CCC(N(CCO)CC2(c3ccc(Cl)cc3Cl)CC2)CC1	·	2	-43	·	·	·	·	·
CC(C)COP(=O)(c1ccc(N(C)C)cc1)C(Nc1ccccc1)c1ccccc1 (stereo not drawn)	-5	6	20	10	-6	5	·	·
COc1ccc(-c2cc(-c3n[nH]c(=S)n3-c3ccccc3OC)[nH]n2)cc1	-15	13	16	16	-66	32*	37*	66*
Brc1ccc(-c2noc(COc3ccc4ccccc4c3)n2)o1	-49	8	9	14	-70	29*	17	10
CCc1nc2ccccc2nc1N1CCN(S(=O)(=O)c2ccc(Cl)cc2)CC1	0	6	1	·	-30	·	·	·
C=CCNCCCCOc1c(Cl)cc(C)cc1Br	-19	5	-26	10	-35	21*	12	18*
COc1ccc(NC(=O)NC2CC3CCCC(C2)N3Cc2ccco2)cc1 (stereo not drawn)	·	15	-82	·	·	·	·	·
CC(C)COc1ccc(Br)cc1CNC(C)(C)C	26	3	18	·	1	28*	20	10
COc1cc2c(cc1OC)C(c1cccs1)N(C(=O)c1ccncc1)CC2 (stereo not drawn)	-19	5	28	·	12	2	·	·
Cc1nn(-c2ccccc2)c2sc(C(=O)O)cc12	-19	6	-10	13	-52	25*	22*	15
Cc1sc2ncn(CC(=O)OC(C)C(=O)NC3CCCCC3)c(=O)c2c1C (stereo not drawn)	·	3	14	·	·	·	·	·
CC1CC1C(=O)Nc1nc(-c2ccc(Cl)s2)cs1 (stereo not drawn)	-2	3	-73	·	8	25*	8	7
COC(=O)c1ccc(CSc2nc3c(c(=O)n2-c2ccc(F)cc2)SCC3)o1	-8	-3	19	8	3	21*	7	5
CC(Sc1c[nH]c2ccccc12)C(=O)O (stereo not drawn)	-16	2	12	10	-42	28*	5	4
Cc1cc2c(cc1CN1CCC(O)(c3ccccc3)C1)OCO2 (stereo not drawn)	·	10	-29	·	·	·	·	·

Source: PubChem (several laboratories)
